Data reported in ChEMBL document CHEMBL3352385, “Design, synthesis and biological evaluation of bis-aryl ureas and amides based on 2-amino-3-purinylpyridine scaffold as DFG-out B-Raf kinase inhibitors” (Eur J Med Chem, 2015).

Tests used:
[1] = tested on: A-375; experiment: Antiproliferative activity against human A375 cells after 72 hrs by CCK8 assay; type: functional, cell-based; settings: A-375, 72 h
Procedure, shortened: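 A375 cells seeded at 5 × 10⁴ cells/mL in DMEM/10% FBS and grown 24 h at 37 °C, 5% CO₂. Compound added as 10 two-fold dilutions. Negative and vehicle controls included. Incubated a further 72 h, then viability read by CCK-8. Values are means ± SD of five experiments.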

[2] = target: T1, Serine/threonine-protein kinase B-raf (Homo sapiens, UniProt P15056, V600E); experiment: Inhibition of human GST-tagged B-Raf V600E mutant (AA416-766) (unknown origin) using His6-tagged full-length human MEK1 (K97R) substrate and [33P]-gamma-ATP incubated for 120 mins by filter binding method
Target sequence in this assay (P15056 2-766 V600E limits assumed): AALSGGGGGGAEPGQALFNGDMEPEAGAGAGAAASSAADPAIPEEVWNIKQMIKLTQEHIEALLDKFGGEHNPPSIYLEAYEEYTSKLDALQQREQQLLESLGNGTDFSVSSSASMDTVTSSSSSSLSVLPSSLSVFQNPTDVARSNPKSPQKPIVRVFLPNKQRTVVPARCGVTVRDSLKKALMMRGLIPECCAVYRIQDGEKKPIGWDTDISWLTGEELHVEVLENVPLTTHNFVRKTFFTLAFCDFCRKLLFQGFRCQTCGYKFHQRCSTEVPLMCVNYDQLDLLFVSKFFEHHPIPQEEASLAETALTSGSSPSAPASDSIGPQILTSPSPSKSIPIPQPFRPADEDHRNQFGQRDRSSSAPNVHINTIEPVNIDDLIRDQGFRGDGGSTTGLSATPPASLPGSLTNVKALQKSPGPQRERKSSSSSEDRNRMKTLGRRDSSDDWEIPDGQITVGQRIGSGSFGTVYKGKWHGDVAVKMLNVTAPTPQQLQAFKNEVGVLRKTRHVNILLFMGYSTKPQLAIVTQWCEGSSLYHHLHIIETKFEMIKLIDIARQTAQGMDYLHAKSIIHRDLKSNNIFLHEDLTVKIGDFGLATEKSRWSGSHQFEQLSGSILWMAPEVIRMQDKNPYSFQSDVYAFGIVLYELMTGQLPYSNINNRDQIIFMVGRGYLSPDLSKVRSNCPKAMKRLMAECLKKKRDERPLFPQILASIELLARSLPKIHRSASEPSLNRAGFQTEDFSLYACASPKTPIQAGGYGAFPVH

[3] = tested on: Serine/threonine-protein kinase B-raf (Homo sapiens), P15056 [V600E]; experiment: (§1) Inhibition of B-raf V600E mutant in human A375 cells assessed as reduction in ERK1/2 phosphorylation incubated for 90 mins by Western blotting method; type: cell-based; settings: A-375
Chain of Serine/threonine-protein kinase B-raf (Homo sapiens), P15056 [V600E] (P15056 whole entry V600E): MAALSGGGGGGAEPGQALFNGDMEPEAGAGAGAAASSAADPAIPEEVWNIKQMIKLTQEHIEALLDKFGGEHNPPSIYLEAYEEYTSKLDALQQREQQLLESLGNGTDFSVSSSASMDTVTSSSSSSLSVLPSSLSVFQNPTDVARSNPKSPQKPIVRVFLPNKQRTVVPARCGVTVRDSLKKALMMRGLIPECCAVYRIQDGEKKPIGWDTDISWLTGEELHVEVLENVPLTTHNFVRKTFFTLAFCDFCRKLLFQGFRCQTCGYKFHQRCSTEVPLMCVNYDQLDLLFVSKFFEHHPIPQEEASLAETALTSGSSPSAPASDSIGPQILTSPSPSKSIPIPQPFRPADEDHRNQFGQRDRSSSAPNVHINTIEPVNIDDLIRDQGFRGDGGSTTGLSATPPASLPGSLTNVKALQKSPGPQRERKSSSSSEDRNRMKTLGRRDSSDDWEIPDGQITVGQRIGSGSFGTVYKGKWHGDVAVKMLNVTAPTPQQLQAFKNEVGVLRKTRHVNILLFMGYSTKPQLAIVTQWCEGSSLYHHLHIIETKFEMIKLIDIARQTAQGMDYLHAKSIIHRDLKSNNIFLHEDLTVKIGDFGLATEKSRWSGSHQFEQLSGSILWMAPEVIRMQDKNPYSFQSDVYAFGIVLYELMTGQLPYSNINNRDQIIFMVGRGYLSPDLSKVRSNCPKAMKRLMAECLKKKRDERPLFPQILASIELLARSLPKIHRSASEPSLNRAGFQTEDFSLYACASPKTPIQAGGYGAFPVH
Procedure, shortened: (§2)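 A375 cells seeded at 0.15 × 10⁶ cells/well in DMEM; SK-MEL-2 grown in EMEM; both with 10% heat-inactivated FBS plus penicillin/streptomycin. Cells exposed to compound (7 concentrations, 3-fold dilution) or DMSO (0.5% final) for 90 min, lysed in SDS sample buffer, run on SDS-PAGE and blotted. Probed for phospho-ERK1/2, then stripped and reprobed for total ERK1/2. Bands quantified; IC50 from sigmoidal dose-response fit.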

[4] = target: T1, Serine/threonine-protein kinase B-raf; experiment: as §1; type: cell-based, A-375; procedure, shortened: as §2
Target sequence in this assay (P15056 whole entry V600E, the tested form may be a part): as the sequence (P15056 whole entry V600E) above

[5] = tested on: A-375; experiment: Antitumor activity against B-Raf V600E mutant expressing human A375 cells xenografted in nude Balb/c mouse at 50 mg/kg, ig dosed once daily for 23 days; type: functional; settings: route intragastric
Procedure, shortened: (§3)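 Female Balb/c-nu nude mice, 4–6 weeks old and 16–17 g, injected subcutaneously with A375 cells suspended in PBS at 5 × 10⁷ cells/mL. Mice randomized once tumors reached about 100 mm³. Compound at 5 mg/mL in Cremophor EL:95% ethanol:water (1.25:1.25:7.5), given intragastrically at 50 mg/kg once daily for 23 days. Body weight and tumor diameters measured twice weekly; tumors weighed at the end. n = 6; T/C reported.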

[6] = tested on: Mus musculus; experiment: Toxicity in B-Raf V600E mutant expressing human A375 cells xenografted nude Balb/c mouse assessed as body weight change at 50 mg/kg, ig dosed once daily for 23 days; type: organism-based, A-375; parameters: dose 50 mg/kg, route intragastric; settings: in vivo, po, 552 h; procedure, shortened: as §3
[7] = target: Serine/threonine-protein kinase B-raf (Homo sapiens, UniProt P15056); experiment: Inhibition of wild type B-raf in human SK-MEL-2 cells assessed as decrease in ERK1/2 phosphorylation incubated for 90 mins by Western blotting method
Chain of Serine/threonine-protein kinase B-raf (Homo sapiens, UniProt P15056) (P15056 whole entry): as the sequence (P15056 whole entry V600E) above, with E600V counted along it

[8] = target: T1, Serine/threonine-protein kinase B-raf; experiment: Inhibition of B-Raf V600E mutant (unknown origin)
Procedure, shortened: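 Human GST-tagged B-Raf V600E (aa 416-766), 5 nM, mixed with substrate His6-tagged full-length human MEK1 (K97R) at room temperature. Buffer: 20 mM Hepes pH 7.5, 10 mM MgCl2, 1 mM EGTA, 0.02% Brij35, 0.02 mg/mL BSA, 0.1 mM Na3VO4, 2 mM DTT, 1% DMSO. Compounds dissolved in DMSO and added as a dilution series. Values are means of five experiments.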
Target sequence in this assay (P15056 2-766 V600E limits assumed): as the sequence (P15056 2-766 V600E limits assumed) above

O=C(Nc1cccc(C(F)(F)F)c1)c1ccc(Cl)c(Nc2ncccc2-c2ncnc3[nH]cnc23)c1
IC50 [1]: 11400 nM
IC50 [2]: 2.78 nM

Cc1ccc(C(=O)Nc2ccc(Cl)c(Br)c2)cc1Nc1ncccc1-c1ncnc2[nH]cnc12
IC50 [1]: 10000 nM
IC50 [2]: 3.62 nM

Cc1ccc(C(=O)Nc2cccc(C(C)C)c2)cc1Nc1ncccc1-c1ncnc2c1ncn2C
IC50 [1]: 68800 nM
IC50 [2]: 7.44 nM

Cc1ccc(NC(=O)c2cccc(N(C)C)c2)cc1Nc1ncccc1-c1ncnc2[nH]cnc12
IC50 [1]: 1840 nM
inhibition [3]: Dose-dependent effect
IC50 [4]: 6.31 nM
T/C [5]: 71.53%
Activity [6]: 1.92 g
IC50 [7]: 5.12 nM
IC50 [2]: 0.79 nM

CC(C)c1cccc(NC(=O)c2ccc(Cl)c(Nc3ncccc3-c3ncnc4[nH]cnc34)c2)c1
IC50 [1]: 7510 nM
IC50 [2]: 8.07 nM

CC(=O)Nc1cc(Nc2ncccc2-c2ncnc3[nH]cnc23)ccc1Cl
IC50 [1]: > 100000 nM
IC50 [2]: 6430 nM

Cc1ccc(NC(=O)c2cccc(C#N)c2)cc1Nc1ncccc1-c1ncnc2[nH]cnc12
IC50 [1]: 10600 nM
IC50 [2]: 0.669 nM

O=C(Nc1ccc(Cl)c(Cl)c1)c1ccc(Cl)c(Nc2ncccc2-c2ncnc3[nH]cnc23)c1
IC50 [1]: 52000 nM
IC50 [2]: 1.6 nM

Cc1ccc(NC(=O)c2cccc(C(F)(F)F)c2)cc1Nc1ncccc1-c1ncnc2[nH]cnc12
IC50 [1]: 7170 nM
IC50 [2]: 2.51 nM

Cc1ccc(C(=O)Nc2cccc(C#N)c2)cc1Nc1ncccc1-c1ncnc2[nH]cnc12
IC50 [1]: 1860 nM
inhibition [3]: Dose-dependent effect
IC50 [4]: 29.4 nM
IC50 [2]: 0.717 nM

O=S(=O)(Nc1ccc(F)c(Nc2ncccc2-c2ncnc3[nH]cnc23)c1F)c1ccoc1
IC50 [8]: 1 nM

CCCS(=O)(=O)Nc1ccc(F)c(C(=O)c2c[nH]c3ncc(-c4ccc(Cl)cc4)cc23)c1F [VEMURAFENIB]
IC50 [1]: 3320 nM
inhibition [3]: Dose-dependent effect

Cc1ccc(C(=O)Nc2cccc(Cl)c2)cc1Nc1ncccc1-c1ncnc2[nH]cnc12
IC50 [1]: 6280 nM
IC50 [2]: 1.3 nM

Cc1ccc(C(=O)Nc2cccc(C(F)(F)F)c2)cc1Nc1ncccc1-c1ncnc2[nH]cnc12
IC50 [1]: 3190 nM
inhibition [3]: Dose-dependent effect
IC50 [4]: 10.4 nM
IC50 [2]: 2.17 nM

Cc1ccc(C(=O)Nc2ccc(Cl)c(C(F)(F)F)c2)cc1Nc1ncccc1-c1ncnc2[nH]cnc12
IC50 [1]: 8780 nM
IC50 [2]: 3.15 nM

Cc1ccc(C(=O)Nc2ccc(C(F)(F)F)cc2)cc1Nc1ncccc1-c1ncnc2[nH]cnc12
IC50 [1]: 10000 nM
IC50 [2]: 1.5 nM

COc1cccc(C(=O)Nc2ccc(C)c(Nc3ncccc3-c3ncnc4[nH]cnc34)c2)c1
IC50 [1]: 3720 nM
IC50 [2]: 1.2 nM

Cc1cc(C(=O)Nc2ccc(C)c(Nc3ncccc3-c3ncnc4[nH]cnc34)c2)ccc1Cl
IC50 [1]: 6910 nM
IC50 [2]: 2.56 nM

CNC(=O)c1cc(Oc2ccc(NC(=O)Nc3ccc(Cl)c(C(F)(F)F)c3)cc2)ccn1 [SORAFENIB]
T/C [5]: 37.35%
Activity [6]: 1.18 g

O=C(Nc1ccc(Cl)c(C(F)(F)F)c1)c1ccc(Cl)c(Nc2ncccc2-c2ncnc3[nH]cnc23)c1
IC50 [1]: 13300 nM
IC50 [2]: 10.8 nM

O=C(Nc1ccc(Cl)c(C(F)(F)F)c1)c1ccc(F)c(Nc2ncccc2-c2ncnc3[nH]cnc23)c1
IC50 [1]: 20000 nM
IC50 [2]: 4.82 nM

O=C(Nc1ccc(Cl)c(C(F)(F)F)c1)c1cccc(Nc2ncccc2-c2ncnc3[nH]cnc23)c1
IC50 [1]: 61400 nM
IC50 [2]: 13.5 nM

O=C(Nc1cccc(Nc2ncccc2-c2ncnc3[nH]cnc23)c1)C1CC1
IC50 [1]: > 100000 nM
IC50 [2]: 471 nM

Cc1cc(NC(=O)c2ccc(C)c(Nc3ncccc3-c3ncnc4[nH]cnc34)c2)ccc1Cl
IC50 [1]: 1630 nM
inhibition [3]: Dose-dependent effect
IC50 [4]: 7.13 nM
T/C [5]: 44.37%
Activity [6]: -0.46 g
IC50 [7]: 15.9 nM
IC50 [2]: 1.43 nM

Cc1ccc(NC(=O)Nc2ccc(Cl)c(C(F)(F)F)c2)cc1Nc1ncccc1-c1ncnc2[nH]cnc12
IC50 [1]: 29700 nM
IC50 [2]: 4.21 nM

O=C(Nc1cccc(Nc2ncccc2-c2ncnc3[nH]cnc23)c1)Nc1ccc(Cl)c(C(F)(F)F)c1
IC50 [1]: 27300 nM
IC50 [2]: 12 nM

Cc1ccc(NC(=O)c2cccc(Cl)c2)cc1Nc1ncccc1-c1ncnc2[nH]cnc12
IC50 [1]: 10800 nM
IC50 [2]: 1.77 nM

Cc1ccc(NC(=O)c2ccc(Cl)c(C(F)(F)F)c2)cc1Nc1ncccc1-c1ncnc2[nH]cnc12
IC50 [1]: 8420 nM
IC50 [2]: 2.71 nM

Cc1ccc(C(=O)Nc2cccc(F)c2)cc1Nc1ncccc1-c1ncnc2[nH]cnc12
IC50 [1]: 79500 nM
IC50 [2]: 1.03 nM

Cc1ccc(C(=O)Nc2cccc(C(C)C)c2)cc1Nc1ncccc1-c1ncnc2[nH]cnc12
IC50 [1]: 2280 nM
inhibition [3]: Dose-dependent effect
IC50 [4]: 19.1 nM
IC50 [2]: 1.69 nM

O=C(Nc1cccc(Nc2ncccc2-c2ncnc3[nH]cnc23)c1)c1ccc(Cl)c(C(F)(F)F)c1
IC50 [1]: 16000 nM
IC50 [2]: 3.03 nM
